PAFAH1B3 inh – blocks human PAF acetylhydrolase 1B catalytic subunit 3; AID 492972; 340,000 tested, 0.28% active; inhibition, % at 3.39 µM; recombinant PAFAH1B3, FP-rhodamine probe, fluorescence polarization;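 active means inhibition above the screen-wide average of all tested compounds plus 3 SD, cut at about 25% in these data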
TDP2 inh – TDP2 (human) inhibition, absorbance primary screen | O95551 | recombinant TDP2, T5PNP hydrolysis, p-nitrophenol absorbance 415 nm | inhibition, % at 12.8 µM | 370,000 tested, 0.34% active | AID 720702;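 active means inhibition above the mean of all tested compounds plus 3 SD, set per campaign, cut at about 25% in these data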
Target sequence (O95551 whole entry, looked up): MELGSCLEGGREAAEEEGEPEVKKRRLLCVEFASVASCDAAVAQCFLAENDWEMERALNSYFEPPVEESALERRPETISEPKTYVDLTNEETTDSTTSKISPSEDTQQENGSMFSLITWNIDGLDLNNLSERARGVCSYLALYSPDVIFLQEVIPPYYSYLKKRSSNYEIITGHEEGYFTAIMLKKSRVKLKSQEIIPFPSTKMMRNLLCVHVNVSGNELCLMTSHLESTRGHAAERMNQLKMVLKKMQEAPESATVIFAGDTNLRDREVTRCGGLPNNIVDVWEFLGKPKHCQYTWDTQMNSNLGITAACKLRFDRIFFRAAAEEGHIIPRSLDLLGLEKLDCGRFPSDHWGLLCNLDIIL
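test system = human TDP2 enzyme | input = TDP2 enzyme at 120 nM final | medium = 50 mM Tris-HCl pH 7.5 with Mg2+, KCl, DTT, BSA | also added = T5PNP substrate, 5 mM | times = 2 h at 37 °C | technique = epi absorbance | benchmarks = high control without enzyme, low control DMSO plus TDP2 | replication = each compound tested once, singlicate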
PAFAH1B2 FP inh – inhibitors of human PAFAH1B2; recombinant PAFAH1B2, FP-rhodamine activity probe, fluorescence polarization; P68402; inhibition, % at 3.39 µM; 340,000 tested, 1.2% active;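 active means inhibition above the mean of all tested compounds plus 3 SD, cut at about 24% in these data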
Target sequence (P68402 whole entry, looked up): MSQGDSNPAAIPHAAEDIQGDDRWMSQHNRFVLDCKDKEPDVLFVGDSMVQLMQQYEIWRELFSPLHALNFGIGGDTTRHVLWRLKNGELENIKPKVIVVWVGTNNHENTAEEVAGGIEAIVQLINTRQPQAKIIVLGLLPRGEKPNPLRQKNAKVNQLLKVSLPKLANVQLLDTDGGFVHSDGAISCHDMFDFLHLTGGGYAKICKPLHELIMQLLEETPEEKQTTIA
PAFAH2 FP inh – inhibitors of human PAFAH2; inhibition, % at 3.39 µM; Q99487; AID 492956; recombinant PAFAH2, FP-rhodamine activity probe, fluorescence polarization; 340,000 tested, 0.99% active;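 active means inhibition above the mean over all tested compounds plus 3 SD, cut at about 30% in these data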;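 further: inhibitors block probe labeling of enzyme so polarization drops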
Apaf-1 inh – human Apaf-1 inhibition | reconstituted apoptosome caspase-3 activity, DEVD-Rh110 fluorescence | inhibition, % at 20 µM | 330,000 tested, 0.71% active | AID 489030; active means inhibition of at least 40% at 20 µM
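detection = Rh110 fluorescence intensity | test system = biochemical Apaf-1 apoptosome reconstitution | also added = cytochrome c and DEVD-Rh110 substrate | schedule = 30 min plus 50 min, RT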
PAFAH1B3 confirm – confirmation of human PAFAH1B3 inhibitors; shares compounds with PAFAH1B3 inh; recombinant PAFAH1B3, FP-Rh activity-based probe, fluorescence polarization; inhibition, % at 3.39 µM; 390 tested, 30% active; AID 493032;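 active means average inhibition over triplicate runs above the hit cutoff set in the earlier primary screen, cut at about 25% in these data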
TDP2 inh conf – confirmation of human TDP2 inhibitors; shares compounds with TDP2 inh; recombinant human TDP2, absorbance read-out; inhibition, % at 12.8 µM; 1,100 tested, 22% active; in the data active means inhibition above about 25%
Numbers stand for hits; 0 = inactive; - = no result shown; ! = a repeat was not active. Hits are enriched below; roughly 2.3% of the tested compounds scored in any of these assays.

SMILES	PAFAH1B3 inh	TDP2 inh	PAFAH1B2 FP inh	PAFAH2 FP inh	Apaf-1 inh	TDP2 inh conf	others
CCOC(=O)C1(CCOC)CCN(C(=O)c2sccc2C)CC1	0	26	0	0	0	0
Cc1[nH][nH]c(=O)c1C(c1ccc(-c2ccc(Cl)c(C(=O)O)c2)o1)c1c(C)[nH][nH]c1=O	0	51	0	0	-	0
CCCCCCn1cc(CN2CC=CS2(=O)=O)nn1	-	0	-	-	-	-
CSc1ccc(S(=O)(=O)NC(C)c2ccccc2)cc1 (stereo unspecified)	-	0	-	-	0	-
Cc1ccccc1OCCC(=O)OCC(=O)c1c(N)n(CC(C)C)c(=O)n(C)c1=O	0	29	0	0	0	0
O=S(=O)(Nc1c(O)ccc2ccccc12)c1ccc(F)cc1	0	25	0	0	0	0
Cc1sc2ncnc(N(C)CCc3ccccn3)c2c1C	0	26	0	0	0	0
Brc1ccccc1OCCN1CCOCC1	0	26	0	0	0	0
CCC(C)N(C(=O)CNc1nnnn1-c1ccccc1)C(C)CC (stereo unspecified)	-	0	-	-	-	-
Cn1c(CNc2ccc(O)cc2)nc2ccccc21	0	35	0	0	0	0
C/C(=N/NS(=O)(=O)c1ccc(Br)cc1)c1c[nH]c2ccccc12	0	25	0	0	0	0
N#Cc1ccccc1NC(=O)CSc1n[nH]c(-c2ccco2)n1	0	32	0	0	0	0
CC1(C)CC(NS(=O)(=O)c2ccc(F)cc2)CC(C)(C)N1	0	0	0	0	0	-
Cc1ccccc1NC(=O)N(C)[C@H]1C[C@H]2c3[nH]c4c(-c5ccccc5)cccc4c3CCN2C[C@H]1[C@H](C)O	-	0	-	-	-	-
C[C@@H]1CN(c2ccc(N3CCN(C(=O)OC(C)(C)C)C[C@@H]3C)cc2C#N)C[C@H](C)O1	-	0	-	-	-	-
COc1ccccc1Cc1c(-c2ccc(OC)c(OC)c2)nc2cc(C)c(Br)c(C)n12	-	33	-	-	-	0
CCOc1ncccc1C(=O)OCC(=O)Nc1ccc(C(N)=O)cc1	0	0	0	0	0	-
CC(=O)N1c2cc(S(=O)(=O)N3CCN(c4ccccc4F)CC3)c(Br)cc2CC1C (stereo unspecified)	-	0	-	-	-	-
O=C(NCc1ccc(F)cc1)C1CC(=O)N(Cc2ccco2)C1 (stereo unspecified)	0	25	0	0	0	0
COC(=O)[C@]12C[C@H](CC(=O)N3CCN(C(=O)C4CC4)CC3)C(=O)N(Cc3cccc4ccccc34)C1=C[C@H](COCc1ccccc1)O[C@@H]2C	-	0	-	-	-	-
COc1ccccc1C(=O)Nc1nc(C)cc(C)n1	-	25	-	-	0	0
Cn1c(=S)[nH]c2sc3c(c2c1=O)CCC(C(C)(C)C)C3 (stereo unspecified)	0	27	44	0	0	0
O=[N+]([O-])c1ccc(CN2CCN(c3ccccc3Cl)CC2)o1	0	27	0	0	0	0
Nn1c(SCC(=O)Nc2ccc(OCc3ccccc3)cc2)nnc1-c1cc(-c2ccc(F)cc2)n[nH]1	-	0	-	-	-	-
CC(=O)CCC(=O)OCC(=O)Nc1ccc(SC(F)F)cc1	0	0	0	0	0	-
SMILES	PAFAH1B3 inh	TDP2 inh	PAFAH1B2 FP inh	PAFAH2 FP inh	Apaf-1 inh	TDP2 inh conf	others
Cc1cc(C)n(C)c(=O)c1C#N	0	0	0	0	0	-
NCCN1CCN(S(=O)(=O)c2ccc3c(c2)CCN3C(=O)C2CCC2)CC1	-	0	-	-	-	-
Cc1cc(Cl)c2oc(C(=O)N3CCN(C(=O)c4ccco4)CC3)c(C)c2c1	0	31	0	0	0	0
O=C1Nc2ccc(Cl)cc2C12Nc1ccccc1-c1nnc(SCc3ccccc3F)nc1O2 (stereo unspecified)	0	0	0	0	-	-
CCOC(=O)c1c2c(n(Cc3ccccc3)c1C)C(=O)C(=O)c1ccccc1-2	79	51	30	52	-	73
O=C(N=Nc1c(O)[nH]c2ccc([N+](=O)[O-])cc12)c1ccccc1[N+](=O)[O-]	0	35	0	0	0	0
c1coc(-c2nc(-c3ccco3)c(-c3ccco3)nc2-c2ccco2)c1	47	50	45	73	63	0
COc1cc(OC)c2ccc(=O)oc2c1C(CCN1CCCC(C)C1)c1ccc(N(C)C)cc1 (stereo unspecified)	0	0	0	0	0	-
O=C(CN1CCCC1)Nc1ccc2c(c1)CCC2	0	28	0	0	0	0
CC(C)(C)NC(=O)[C@@H](c1cccnc1)N(C(=O)c1ccco1)c1ccc(C(C)(C)C)cc1	-	0	-	-	-	-
CCOC(=O)c1c(C)[nH]c(C)c1S(=O)(=O)N1c2ccccc2CC1C (stereo unspecified)	0	55	0	0	0	0
CC(C)(C)n1nnnc1C(c1cccnc1)N1CCOCC1 (stereo unspecified)	0	27	0	0	0	0
CCC(CO)Oc1cc(NC(=O)c2cccc(OC)c2)c2ncn(C(C)C)c2c1 (stereo unspecified)	0	26	0	0	0	31
Cc1nonc1NC(=O)CSc1nc(CCC2CCCC2)nc2ccccc12	0	25	0	0	0	0
Cn1c(NCCCO)nc2c(c1=O)C1(CCCCC1)Cc1ccccc1-2	0	0	0	0	0	-
CC(C)CCN(C)C1CCN(C(=O)Nc2ccc3c(c2)OCO3)CC1	-	0	-	-	-	-
C=CCn1c(NS(=O)(=O)c2ccccc2)c(S(=O)(=O)c2ccc(C)cc2)c2nc3ccccc3nc21	0	37	0	0	-	39
Cc1ccccc1NC(=O)OC1CC2CC1[C@H]1CCCCN1[C@H]2Cc1ccccc1 (stereo partly specified)	-	0	-	-	-	-
CN(CCOc1ccccc1)CC(=O)Nc1ccc(S(=O)(=O)N2CCCC2)cc1	0	30	0	0	0	0
CCN(CC)C(=O)CC[C@H]1CC[C@]2(CCCN(Cc3nccn3C)C2)O1	-	0	-	-	-	-
CC(C)c1ccc(NC(=O)/C(C#N)=C/c2ccncc2)cc1	0	24	0	0	0	0
Cc1cc[n+](C2=C([O-])c3ccccc3C(=O)/C2=N\S(=O)(=O)c2cccs2)cc1C	0	0	0	0	0	-
CC(C)C[C@@H]1COc2cc(Br)ccc2S(=O)(=O)N1Cc1cn(CCC2OCCCO2)nn1	-	0	-	-	-	-
COCCc1nnc(NC(=O)C23CC4CC(CC(C4)C2)C3)s1	0	0	0	0	0	-
COC(=O)c1cccc(-c2ccc(C(c3c(C)[nH][nH]c3=O)c3c(C)[nH][nH]c3=O)o2)c1	0	57	0	0	81	32
CCOC(=O)c1c(C)[nH]c(C(=O)CN2CC(C)OC(C)C2)c1C (stereo unspecified)	0	29	0	0	0	0
C[n+]1c2cc(N)ccc2cc2ccc(N)cc21	33	29	0	0	-	28	PAFAH1B3 confirm=28!
Cn1c(SCC(=O)Nc2ccc3[nH]c(=O)[nH]c3c2)nnc1-c1ccc(F)cc1	0	29	0	0	0	0
CC(=O)Nc1cccc(Oc2ncnc3scc(-c4ccccc4)c23)c1	0	0	0	0	0	-
O=c1c(O)cccc2cc(O)c(O)c(O)c12	42	28	35	87	0	0
